In brackets after ≈: the same amount, converted by molar mass.
Assays:
[1] = Half life in mouse liver microsomes; format: ADME, Microsome
Outline: (§1)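 Liver microsomes (human: pooled from 200 mixed-gender donors; mouse: female […]) were diluted in 0.1 M potassium phosphate, pH 7.4, with EDTA, then spiked from a 2 mM DMSO/acetonitrile compound stock. Reactions were started with cofactor solutions A+B and kept at 37 °C with shaking. Samples at 0, 0.5, 1, 2 and 4 h were quenched with cold methanol containing 10 μM warfarin and analysed by UPLC-MS (SIR). k = −2.303 × slope of log peak-area ratio versus time; t1/2 = 0.693/k.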

[2] = system: HepG2; assay: Cytotoxicity against human HepG2 cells after 72 hrs by Cell Titre Glo assay; format: cell-based; conditions: HepG2, 72 h
Outline: (§2)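 Human cells grown to 80% confluence were plated in 384-well format and received compound dilutions by pin tool. After 72 h at 37 °C in 5% CO2, viability was measured by CellTiter-Glo luminescence.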

[3] = Half life in human liver microsomes; format: ADME, Microsome; outline: as §1
[4] = system: Trypanosoma brucei brucei; assay: Antitrypanosomal activity against Trypanosoma brucei brucei 221 after 48 hrs by Cell Titre Glo assay; format: functional, organism-based; conditions: Trypanosoma brucei, 221, 48 h
Outline: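 Bloodstream-form parasites grown in HMI-9 with 10% heat-inactivated FBS, 10% Serum Plus and penicillin/streptomycin at 37 °C, 5% CO₂, to 1 × 10⁶ cells/mL. Diluted to 1 × 10⁴ cells/mL, then dosed with a DMSO dilution series by pin transfer. Incubated 48 h at 37 °C, 5% CO₂. Viability read by CellTiter-Glo luminescence. EC₅₀ from a variable-slope sigmoidal fit. Mean of six replicates, errors as 95% CI.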

[5] = system: Trypanosoma brucei gambiense; assay: Antitrypanosomal activity against Trypanosoma brucei gambiense STIB930 after 70 hrs by Alamar Blue assay; format: functional, organism-based; conditions: STIB930, 70 h
Outline: (§3)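 T. b. gambiense strains were grown in HMI-9 with 15% heat-inactivated FBS and 5% human serum. 10000 trypanosomes per well were seeded into serial drug dilutions and held 70 h at 37 °C in humidified 5% CO2. Resazurin was then added for a further 4–6 h, and fluorescence was read (ex 536/em 588 nm). IC50 was taken by linear regression from sigmoidal dose-inhibition curves.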

[6] = system: Trypanosoma brucei rhodesiense; assay: Antitrypanosomal activity against bloodstream forms of wild type Trypanosoma brucei rhodesiense STIB900 after 70 hrs by Alamar Blue assay; format: functional, organism-based; conditions: STIB900, 70 h
Outline: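 T. b. rhodesiense STIB 900 was cultured in MEM with Earle's salts and Baltz supplements (0.2 mM 2-mercaptoethanol, 1 mM Na-pyruvate, 0.5 mM hypoxanthine, 15% heat-inactivated horse serum). 2000 bloodstream forms per well were exposed to serial drug dilutions for 70 h at 37 °C in humidified 5% CO2. Resazurin followed for 2–4 h, read by fluorescence (ex 536/em 588 nm). IC50 came from sigmoidal curves by linear regression.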

[7] = system: BJ; assay: Cytotoxicity against human BJ cells after 72 hrs by Cell Titre Glo assay; format: cell-based; outline: as §2
[8] = system: Raji; assay: Cytotoxicity against human Raji cells after 72 hrs by Cell Titre Glo assay; format: cell-based; outline: as §2
[9] = Permeability of the compound at pH 7.4 by PAMPA; format: ADME; conditions: PAMPA, read-out: permeability
Outline: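 Compound (10 mM DMSO stock) was diluted in system solution buffer pH 7.4 and placed in the donor chamber of a PAMPA sandwich whose membrane was coated with GIT lipid. Acceptor buffer filled the acceptor chamber, and the assembly was stirred for 30 min. Donor and acceptor UV spectra (250–500 nm) were compared with a reference to give the permeability coefficient. Run in triplicate.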

[10] = system: HEK293; assay: Cytotoxicity against HEK293 cells after 72 hrs by Cell Titre Glo assay; format: cell-based; conditions: Homo sapiens, HEK293, 72 h; outline: as §2
[11] = Kinetic solubility of the compound in PBS buffer at pH 7.4 after 18 hrs by UV spectrophotometric analysis; format: physicochemical; conditions: for Kinetic_solubility: buffer, pH 7.4, 18 h, BLD = below limit of detection; for solubility kinetic at 18 h: PBS buffer, pH 7.4, read-out: Kinetic_solubility
Outline: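 Compound from a 10 mM stock was added to PBS pH 7.4 and left 18 h at room temperature. The suspension was filtered, and the filtrate was mixed 1:1 with 1-propanol. Solubility was derived from UV spectrum AUC (250–500 nm) relative to a 1-propanol/PBS reference. Run in triplicate.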

[12] = Permeability of the compound at pH 3.0 by PAMPA; format: ADME; conditions: read-out: permeability
[13] = Kinetic solubility of the compound in PBS buffer at pH 3.0 after 18 hrs by UV spectrophotometric analysis; format: physicochemical; conditions: read-out: Kinetic_solubility
[14] = system: Trypanosoma brucei gambiense; assay: Antitrypanosomal activity against Trypanosoma brucei gambiense DAL 898R after 70 hrs by Alamar Blue assay; format: functional, organism-based; outline: as §3
[15] = system: Trypanosoma brucei gambiense; assay: Antitrypanosomal activity against Trypanosoma brucei gambiense KO48 after 70 hrs by Alamar Blue assay; format: functional, organism-based; conditions: KO48, 70 h; outline: as §3

| SMILES | half-life [1] [h] | EC50 [2] [nM] | half-life [3] [h] | EC50 [4] [nM] | EC50 [5] [nM] | EC50 [6] [nM] | EC50 [7] [nM] | EC50 [8] [nM] | Papp [9] [×10⁻⁶ cm/s] | EC50 [10] [nM] | Kinetic_solubility [11] | Papp [12] [×10⁻⁶ cm/s] | solubility kinetic at 18 h [13] [µM] | solubility kinetic at 18 h [11] [µM] | EC50 [14] [nM] | EC50 [15] [nM] |
| --- | --- | --- | --- | --- | --- | --- | --- | --- | --- | --- | --- | --- | --- | --- | --- | --- |
| Cc1ccc(-c2nc3ccccc3s2)cc1NC(=O)c1cc([N+](=O)[O-])ccc1Cl | > 4 | > 14000 | > 4 | 6 | 36 | 13 | > 14000 | > 14000 | 41 | > 14000 | BLD | – | – | – | – | – |
| Cc1ccc(-c2nc3ccccc3s2)cc1NC(=O)c1cc([N+](=O)[O-])c(N2CCNCC2)cc1Cl | > 4 | > 25000 | > 4 | – | 2 | 7 | 14500 | > 25000 | 4 | > 25000 | – | 0.6 | 1.15 (≈ 0.584 µg/mL) | 0.08 (≈ 0.0406 µg/mL) | – | – |
| CN1CCN(c2cc(Cl)c(C(=O)Nc3cccc(-c4nc5ccccc5s4)c3)cc2[N+](=O)[O-])CC1 | 0.81 | 8600 | 3.3 | 110 | 160 | 210 | > 25000 | 14500 | 366 | 14200 | BLD | 108 | 46 (≈ 23.4 µg/mL) | – | – | – |
| O=C(Nc1cccc(-c2nc3ccccc3s2)c1)c1cc([N+](=O)[O-])c(N2CCNCC2)cc1Cl | – | 5300 | – | 190 | – | – | > 25000 | > 25000 | 276 | 12700 | – | < 1 | 0.98 (≈ 0.484 µg/mL) | 0.72 (≈ 0.356 µg/mL) | – | – |
| O=C(Nc1cccc(-c2nc3ccccc3s2)c1)c1cc([N+](=O)[O-])c(N2CCOCC2)cc1Cl | – | > 25000 | – | 220 | – | – | > 25000 | > 25000 | 18 | > 25000 | – | 106 | 0.07 (≈ 0.0346 µg/mL) | 0.37 (≈ 0.183 µg/mL) | – | – |
| Cc1ccc(-c2nc3ccccc3s2)cc1NC(=O)c1cc([N+](=O)[O-])c(N2CCN(C)CC2)cc1Cl | 1.3 | > 25000 | 1.6 | 41 | 1 | 11 | > 25000 | > 25000 | 74 | > 25000 | – | 60 | 0.56 (≈ 0.292 µg/mL) | 0.7 (≈ 0.365 µg/mL) | – | – |
| O=C(Nc1cccc(-c2nc3ccccc3s2)c1)c1cc([N+](=O)[O-])ccc1Cl | 0.18 | > 25000 | 1 | 190 | 110 | 160 | > 27000 | > 27000 | 12 | > 27000 | – | 51 | 0.51 (≈ 0.209 µg/mL) | 0.58 (≈ 0.238 µg/mL) | 200 | 170 |

— ChEMBL document CHEMBL2321751, “Optimization of chloronitrobenzamides (CNBs) as therapeutic leads for human African trypanosomiasis (HAT)” (J Med Chem, 2013)
